Laboratory results reported in ChEMBL document CHEMBL4020832, “Development of (6 R)-2-Nitro-6-[4-(trifluoromethoxy)phenoxy]-6,7-dihydro-5 H-imidazo[2,1- b][1,3]oxazine (DNDI-8219): A New Lead for Visceral Leishmaniasis” (J Med Chem, 2018).
Each block holds one molecule with its values, some of them ahead of it.

Tests used:
Liver [1] = test: Metabolic stability in CD-1 mouse liver microsomes assessed as parent compound remaining at 0.5 uM after 0.5 hr; type: ADME, microsome
[2] = Metabolic stability in hamster liver microsomes assessed as parent compound remaining at 0.5 uM after 0.5 hr; type: ADME, microsome; conditions: read-out: Stability
Liver [3] = test: Metabolic stability in human liver microsomes assessed as parent compound remaining at 0.5 uM after 0.5 hr; type: ADME, microsome
Liver [4] = test: Metabolic stability in CD-1 mouse liver microsomes assessed as parent compound remaining at 1 uM after 1 hr; type: ADME, microsome
Liver [5] = test: Metabolic stability in human liver microsomes assessed as parent compound remaining at 1 uM after 1 hr; type: ADME, microsome
[6] = Metabolic stability in hamster liver microsomes assessed as parent compound remaining at 1 uM after 1 hr; type: ADME, microsome; conditions: read-out: Stability
[7] = Cmax in golden Syrian hamster at 40 mg/kg, po by LC-MS/MS analysis; type: ADME, organism-based, Mesocricetus auratus; design: dose 40 mg/kg, route oral; conditions: in vivo
Outline: (§1)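 Fasted female golden Syrian hamsters. IV dose was 2 mg/kg as a solution in 20% NMP and 40% PEG-400 in citrate buffer (pH 3). Oral dosing at 40–50 mg/kg used PEG-400 as vehicle. Plasma was quantified by LC–MS/MS. AUClast was taken to the last time point (24 or 48 h).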

[8] = AUClast in golden Syrian hamster at 40 mg/kg, po after 24 to 48 hrs by LC-MS/MS analysis; type: ADME, organism-based, Mesocricetus auratus; conditions: in vivo; outline: as §1
[9] = Tmax in golden Syrian hamster at 40 mg/kg, po by LC-MS/MS analysis; type: ADME, organism-based, Mesocricetus auratus; conditions: in vivo
[10] = Half life in golden Syrian hamster at 40 mg/kg, po by LC-MS/MS analysis; type: ADME, organism-based, Mesocricetus auratus; conditions: in vivo
[11] = Volume of distribution at steady state in golden Syrian hamster at 2 mg/kg, iv by LC-MS/MS analysis; type: ADME, organism-based, Mesocricetus auratus; conditions: in vivo, read-out: Vdss
Outline: (§2)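 Fasted female golden Syrian hamsters given 2 mg/kg iv as a solution in 20% NMP and 40% PEG-400 in citrate buffer pH 3. Plasma concentrations determined by LC–MS/MS to derive PK parameters.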

[12] = Clearance in golden Syrian hamster at 2 mg/kg, iv by LC-MS/MS analysis; type: ADME, organism-based, Mesocricetus auratus; conditions: in vivo
[13] = AUClast in golden Syrian hamster at 2 mg/kg, iv after 24 to 48 hrs by LC-MS/MS analysis; type: ADME, organism-based, Mesocricetus auratus; conditions: in vivo; outline: as §1
[14] = Half life in golden Syrian hamster at 2 mg/kg, iv by LC-MS/MS analysis; type: ADME, organism-based, Mesocricetus auratus; conditions: in vivo; outline: as §1
[15] = Initial concentration in Swiss albino mouse at 1 mg/kg, iv by LC-MS/MS analysis; type: ADME, organism-based; conditions: in vivo
Outline: (§3)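 Male Swiss albino mice given 1 mg/kg iv in 20% NMP/40% PEG-400 in 100 mM citrate buffer pH 3. Plasma sampled at 0.083, 0.25, 0.5, 1, 2, 4, 6, 8, 10, 24 and 48 h. Levels measured by LC–MS/MS; noncompartmental PK parameters.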

Mus musculus [16] = test: Oral bioavailability in Swiss albino mouse at 25 mg/kg by LC-MS/MS analysis; type: ADME, organism-based; conditions: in vivo
Outline: (§4)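 Male Swiss albino mice dosed orally at 25 mg/kg as a suspension in 0.5% CMC/0.08% Tween 80 in water. Plasma sampled 0.25–48 h, analysed by LC–MS/MS. F from dose-normalized AUClast against a 1 mg/kg iv dose.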

[17] = AUClast in Swiss albino mouse at 25 mg/kg, po after 24 to 48 hrs by LC-MS/MS analysis; type: ADME, organism-based; conditions: in vivo
[18] = AUClast in Swiss albino mouse at 1 mg/kg, iv after 24 to 48 hrs by LC-MS/MS analysis; type: ADME, organism-based; conditions: in vivo
[19] = Tmax in Swiss albino mouse at 25 mg/kg, po by LC-MS/MS analysis; type: ADME, organism-based; conditions: in vivo; outline: as §4
[20] = Clearance in Swiss albino mouse at 1 mg/kg, iv by LC-MS/MS analysis; type: ADME, organism-based; conditions: in vivo
Mus musculus [21] = test: (§5) Half life in Swiss albino mouse at 1 mg/kg, iv by LC-MS/MS analysis; type: ADME, organism-based; conditions: in vivo
[22] = Volume of distribution at steady state in Swiss albino mouse at 1 mg/kg, iv by LC-MS/MS analysis; type: ADME, organism-based; conditions: in vivo, read-out: Vdss; outline: as §3
[23] = Cmax in Swiss albino mouse at 25 mg/kg, po by LC-MS/MS analysis; type: ADME, organism-based; design: dose 25 mg/kg, route oral; conditions: in vivo
[24] = as §5; type: ADME, organism-based; conditions: Swiss albino, in vivo
Mus musculus [25] = test: Tmax in Swiss albino mouse at 40 mg/kg, po by LC-MS/MS analysis; type: ADME, organism-based; conditions: in vivo
[26] = Initial concentration in golden Syrian hamster at 2 mg/kg, iv by LC-MS/MS analysis; type: ADME, organism-based, Mesocricetus auratus; conditions: in vivo; outline: as §2
Syrian golden hamster = test: Oral bioavailability in golden Syrian hamster at 40 mg/kg by LC-MS/MS analysis; type: ADME, organism-based, Mesocricetus auratus; conditions: in vivo
[27] = Half life in Swiss albino mouse at 40 mg/kg, po by LC-MS/MS analysis; type: ADME, organism-based; conditions: in vivo
Mus musculus [28] = test: AUClast in Swiss albino mouse at 40 mg/kg, po after 24 to 48 hrs by LC-MS/MS analysis; type: ADME, organism-based; conditions: in vivo
Mus musculus [29] = test: Cmax in Swiss albino mouse at 40 mg/kg, po by LC-MS/MS analysis; type: ADME, organism-based; design: dose 40 mg/kg, route oral; conditions: in vivo

Stability (Liver [1]): 68% | remaining at 0.5 h, 0.5 µM [2]: 31% | Stability (Liver [3]): 68%
Compound: O=[N+]([O-])c1cn2c(n1)OC[C@H](OCc1cccc(-c3ccc(OC(F)(F)F)cc3)n1)C2

Stability (Liver [4]): 44% | Stability (Liver [5]): 35% | remaining at 1 h, 1 µM [6]: 3%
Compound: O=[N+]([O-])c1cn2c(n1)OC[C@H](OCc1cccnc1-c1ccc(OC(F)(F)F)cc1)C2

Stability (Liver [1]): 68% | Stability (Liver [3]): 79%
Compound: O=[N+]([O-])c1cn2c(n1)OC[C@H](OCc1cccc(-c3ccc(F)cc3)n1)C2

Stability (Liver [4]): 67% | Stability (Liver [5]): 87%
Compound: O=[N+]([O-])c1cn2c(n1)OC[C@@H](OCc1ccn(-c3ccc(OC(F)(F)F)cc3)n1)C2

Stability (Liver [4]): 40% | Stability (Liver [5]): 27% | Cmax [7]: 4200 ng/mL | AUC(0-t) [8]: 26700 ng·h/mL | Tmax (Mus musculus [25]): 3.3 h | C0 [26]: 940 ng/mL | Tmax [9]: 2 h | F (Syrian golden hamster): 74% | remaining at 1 h, 1 µM [6]: 10% | half-life [10]: 3.9 h | Stability (Liver [1]): 79% | remaining at 0.5 h, 0.5 µM [2]: 69% | Vd [11]: 4.2 L/kg | half-life [27]: 6.1 h | Stability (Liver [3]): 75% | clearance [12]: 18 mL/min/kg | AUC(0-t) [13]: 1890 ng·h/mL | AUClast (Mus musculus [28]): 265000 ng·h/mL | half-life [14]: 3.9 h | Cmax (Mus musculus [29]): 32000 ng/mL
Compound: O=[N+]([O-])c1cn2c(n1)OC[C@H](OCc1ccc(-c3ccc(OC(F)(F)F)cc3F)cn1)C2

Stability (Liver [5]): 82%
Compound: O=[N+]([O-])c1cn2c(n1)OC[C@@H](OCc1ccc(OC(F)(F)F)cc1)C2 [PRETOMANID]

Further lines, the molecule ahead of its results:

Compound: O=[N+]([O-])c1cn2c(n1)OC[C@H](OCc1ccc(OC(F)(F)F)cc1)C2
Stability (Liver [4]): 86% | remaining at 0.5 h, 0.5 µM [2]: 31%

Compound: O=[N+]([O-])c1cn2c(n1)OC[C@@H](OCc1ccc(-c3ccc(OC(F)(F)F)cc3F)cn1)C2
Stability (Liver [1]): 84% | remaining at 0.5 h, 0.5 µM [2]: 69% | Stability (Liver [3]): 88%

Compound: O=[N+]([O-])c1cn2c(n1)OC[C@H](OCc1ccc(-c3ccc(OC(F)F)cc3)nc1)C2
Stability (Liver [4]): 56% | Stability (Liver [5]): 58% | remaining at 1 h, 1 µM [6]: 7.9%

Compound: O=[N+]([O-])c1cn2c(n1)OC[C@H](Oc1ccc(-c3ccc(F)cc3)nc1)C2
Stability (Liver [4]): 59% | Stability (Liver [5]): 73%

Compound: CC1(C)Oc2nc([N+](=O)[O-])cn2CC1OCc1ccc(OC(F)(F)F)cc1 (configuration not stated)
Stability (Liver [4]): 72% | Stability (Liver [5]): 92%

Compound: O=[N+]([O-])c1cn2c(n1)OC[C@H](OCc1ccc(-c3ccc(OC(F)(F)F)cc3F)nc1)C2
Stability (Liver [4]): 41% | Stability (Liver [5]): 37% | Cmax [7]: 4700 ng/mL | AUC(0-t) [8]: 46500 ng·h/mL | Tmax [9]: 3.3 h | remaining at 1 h, 1 µM [6]: 9.2% | half-life [10]: 5.8 h | Vd [11]: 3.2 L/kg | clearance [12]: 8.8 mL/min/kg | AUC(0-t) [13]: 3690 ng·h/mL | half-life [14]: 5.3 h

Compound: O=[N+]([O-])c1cn2c(n1)OCC(COc1ccc(OC(F)(F)F)cc1)C2 (configuration not stated)
C0 [15]: 340 ng/mL | F (Mus musculus [16]): 50% | AUC(0-t) [17]: 15700 ng·h/mL | AUC(0-t) [18]: 1250 ng·h/mL | Tmax [19]: 1 h | clearance [20]: 13 mL/min/kg | Stability (Liver [1]): 88% | t1/2 (Mus musculus [21]): 2 h | Vd [22]: 2.5 L/kg | remaining at 0.5 h, 0.5 µM [2]: 70% | Stability (Liver [3]): 78% | Cmax [23]: 1500 ng/mL

Compound: O=[N+]([O-])c1cn2c(n1)OCC(COc1ccc(-c3ccc(F)cc3)nc1)C2 (configuration not stated)
C0 [15]: 440 ng/mL | F (Mus musculus [16]): 15% | AUC(0-t) [17]: 12000 ng·h/mL | AUC(0-t) [18]: 3180 ng·h/mL | Tmax [19]: 8 h | clearance [20]: 5.2 mL/min/kg | half-life [24]: 2.7 h | Vd [22]: 1.8 L/kg | remaining at 0.5 h, 0.5 µM [2]: 64% | Cmax [23]: 840 ng/mL

Compound: O=C(N[C@H]1COc2nc([N+](=O)[O-])cn2C1)c1cccc(OC(F)(F)F)c1
remaining at 1 h, 1 µM [6]: 59%
